Test results taken from ChEMBL document CHEMBL1667791, “Opioid bifunctional ligands from morphine and the opioid pharmacophore Dmt-Tic” (Eur J Med Chem, 2011).
Activity calls are given as the source filed them. No cut-off for these calls is given here.

Columns and labels:
[1] = species on record: Homo sapiens; test: Selectivity ratio of Ki for human kappa opioid receptor to Ki for human mu opioid receptor
[2] = species on record: Homo sapiens; test: Selectivity ratio of Ki for human mu opioid receptor to Ki for human delta opioid receptor
[3] = molecular target: T1, Mu-type opioid receptor (Homo sapiens, UniProt P35372); test: Displacement of [3H]DAMGO from human mu opioid receptor expressed in CHO cells after 60 mins by scintillation counting; assay type: cell-based
[4] = molecular target: T2, Delta-type opioid receptor (Homo sapiens, UniProt P41143); test: Displacement of [3H]naltrindole from human delta opioid receptor expressed in CHO cells after 3 hrs by scintillation counting; assay type: cell-based
[5] = molecular target: T3, Kappa-type opioid receptor (Homo sapiens, UniProt P41145); test: Displacement of [3H]U69593 from human kappa opioid receptor expressed in CHO cells after 60 mins by scintillation counting; assay type: cell-based
[6] = species on record: Homo sapiens; test: Selectivity ratio of Ki for human kappa opioid receptor to Ki for human delta opioid receptor
[7] = molecular target: T1, Mu-type opioid receptor; test: Agonist activity at human mu opioid receptor expressed in CHO cells by [35S]GTPgammaS binding assay relative to control; assay type: functional, cell-based
Method in brief: (§1)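 [35S]GTPγS binding (0.080 nM final) on membranes from CHO cells stably expressing human δ (10 μg), μ (7.5 μg) or κ (15 μg) receptors. Twelve compound concentrations were tested in 50 mM Tris-HCl pH 7.4 with 3 mM MgCl2, 0.2 mM EGTA, 3 μM GDP and 100 mM NaCl, for 60 min at 30 °C. Nonspecific binding was set with 10 μM GTPγS. Samples were filtered and counted. Emax was taken relative to basal (0%). Values are mean ± S.E.M., ≥3 experiments in triplicate.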

[8] = molecular target: T2, Delta-type opioid receptor; test: Agonist activity at human delta opioid receptor expressed in CHO cells by [35S]GTPgammaS binding assay relative to control; assay type: functional, cell-based; method in brief: as §1
[9] = molecular target: T3, Kappa-type opioid receptor; test: Agonist activity at human kappa opioid receptor expressed in CHO cells by [35S]GTPgammaS binding assay relative to control; assay type: functional, cell-based; method in brief: as §1
[10] = molecular target: T1, Mu-type opioid receptor; test: Antagonist activity at human mu opioid receptor expressed in CHO cells assessed as inhibition of DAMGO-induced [35S]GTPgammaS binding; assay type: functional, cell-based
[11] = molecular target: T1, Mu-type opioid receptor; test: Antagonist activity at human mu opioid receptor expressed in CHO cells assessed as inhibition of DAMGO-induced [35S]GTPgammaS binding relative to control; assay type: functional, cell-based
Method in brief: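 Human μ-receptor CHO membranes (7.5 μg) were incubated with twelve compound concentrations plus 200 nM DAMGO and 0.080 nM [35S]GTPγS. Nonspecific binding was set with 10 μM GTPγS. Read by filtration and scintillation counting.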

[12] = molecular target: T2, Delta-type opioid receptor; test: Antagonist activity at human delta opioid receptor expressed in CHO cells assessed as inhibition of […]-induced [35S]GTPgammaS binding; assay type: functional, cell-based
[13] = molecular target: T2, Delta-type opioid receptor; test: Antagonist activity at human delta opioid receptor expressed in CHO cells assessed as inhibition of […]-induced [35S]GTPgammaS binding relative to control; assay type: functional, cell-based
[14] = molecular target: T3, Kappa-type opioid receptor; test: Antagonist activity at human kappa opioid receptor expressed in CHO cells assessed as inhibition of […]-induced [35S]GTPgammaS binding; assay type: functional, cell-based
[15] = molecular target: T3, Kappa-type opioid receptor; test: Antagonist activity at human kappa opioid receptor expressed in CHO cells assessed as inhibition of […]-induced [35S]GTPgammaS binding relative to control; assay type: functional, cell-based

T2 sequence (P41143 whole entry): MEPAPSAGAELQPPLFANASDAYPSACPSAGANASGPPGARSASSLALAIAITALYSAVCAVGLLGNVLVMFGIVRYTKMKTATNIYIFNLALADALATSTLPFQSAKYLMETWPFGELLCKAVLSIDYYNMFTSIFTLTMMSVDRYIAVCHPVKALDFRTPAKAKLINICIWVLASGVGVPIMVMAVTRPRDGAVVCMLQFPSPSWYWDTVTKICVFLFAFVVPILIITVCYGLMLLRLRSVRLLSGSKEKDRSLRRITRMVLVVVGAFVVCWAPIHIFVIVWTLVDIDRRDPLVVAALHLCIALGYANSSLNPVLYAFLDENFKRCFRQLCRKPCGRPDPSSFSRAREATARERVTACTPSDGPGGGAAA
T1 sequence (P35372 whole entry): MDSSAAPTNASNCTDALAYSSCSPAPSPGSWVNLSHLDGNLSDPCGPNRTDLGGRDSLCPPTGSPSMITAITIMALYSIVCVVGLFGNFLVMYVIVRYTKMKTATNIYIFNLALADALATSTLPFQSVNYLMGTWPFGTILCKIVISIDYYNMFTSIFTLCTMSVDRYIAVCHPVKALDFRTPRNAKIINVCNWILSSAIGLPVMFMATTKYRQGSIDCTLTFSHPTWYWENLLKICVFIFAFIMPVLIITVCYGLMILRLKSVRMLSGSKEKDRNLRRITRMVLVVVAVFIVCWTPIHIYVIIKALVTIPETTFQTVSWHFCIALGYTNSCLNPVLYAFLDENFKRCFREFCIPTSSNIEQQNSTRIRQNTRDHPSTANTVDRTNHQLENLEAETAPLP
T3 sequence (P41145 whole entry): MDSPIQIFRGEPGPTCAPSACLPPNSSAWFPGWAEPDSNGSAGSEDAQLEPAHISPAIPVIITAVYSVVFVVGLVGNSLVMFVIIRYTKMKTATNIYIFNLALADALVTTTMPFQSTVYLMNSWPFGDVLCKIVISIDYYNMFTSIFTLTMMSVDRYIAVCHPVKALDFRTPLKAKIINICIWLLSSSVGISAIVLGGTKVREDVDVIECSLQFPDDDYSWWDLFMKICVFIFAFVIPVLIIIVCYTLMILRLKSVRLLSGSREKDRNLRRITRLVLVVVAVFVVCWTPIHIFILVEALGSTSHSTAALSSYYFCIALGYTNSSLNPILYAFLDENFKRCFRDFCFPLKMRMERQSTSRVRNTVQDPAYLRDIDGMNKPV

Compound: Cc1cc(O)cc(C)c1C[C@@H](C(=O)N1Cc2ccccc2C[C@H]1C(=O)NCCC(=O)O)N(C)C
- Ratio Ki [1]: > 2.2

Compound: Cc1cc(O)cc(C)c1C[C@@H](C(=O)N1Cc2ccccc2C[C@H]1C(=O)OC1=C2O[C@H]3[C@@H](O)C=C[C@H]4[C@H]5CC(C=C1)C2[C@]43CCN5C)N(C)C (stereo partly drawn)
- Ratio Ki [2]: 1.5
- Ki [3]: 1.1 nM
- Ki [4]: 1.6 nM
- Ki [5]: 12 nM
- Ratio Ki [6]: 7.5
- Ratio Ki [1]: 11
- Emax [7]: 0.43%
- Emax [8]: -4.9%
- Emax [9]: 2.6%
- IC50 [10]: 13 nM
- Imax [11]: 97%
- IC50 [12]: 1.7 nM
- Imax [13]: 120%
- IC50 [14]: 3100 nM
- Imax [15]: 99%

Compound: Cc1cc(O)cc(C)c1C[C@@H](C(=O)N1Cc2ccccc2C[C@H]1C(=O)O)N(C)C
- Ratio Ki [6]: > 3740
- Ratio Ki [1]: > 4.3

Compound: Cc1cc(O)cc(C)c1C[C@@H](C(=O)N1Cc2ccccc2C[C@H]1C(=O)NCCC(=O)OC1=C2O[C@H]3[C@@H](O)C=C[C@H]4[C@H]5CC(C=C1)C2[C@]43CCN5C)N(C)C (stereo partly drawn)
- Emax [7]: 14%
- Emax [9]: 41%
- Imax [11]: 69%
- Imax [13]: 120%
- Imax [15]: inactive
